Active and inactive are the calls of the source. No cut-off for these calls is given here.
Key:
[1] = system: K562; assay: Cytotoxicity against human K562 cells after 72 hrs by MTS assay; type: cell-based; details: K562, 72 h
In short: (§1)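 Cells (1×10⁴/well) seeded and grown 24 h, then exposed to a range of compound concentrations for 72 h at 37 °C, 5% CO₂. MTS added for 3 h, absorbance read at 490 nm. IC50 = concentration giving 50% growth decrease, taken from dose–response curves; mean of triplicate experiments. K562/A02 is the adriamycin-induced P-gp-overexpressing subline.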

[2] = Cytotoxicity against human K562/A02 cells overexpress P-gp after 72 hrs by MTS assay; type: ADME, cell-based; details: K562/A02, 72 h; in short: as §1
[3] = Effect on P-gp ATPase activity assessed as relative light units at 200 uM by P-gp-GloTM assay
In short: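 P-gp ATPase measured by luminescence of remaining ATP; RLU inversely related to ATPase activity. Means of three separate experiments; Student's t test against untreated.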

[4] = system: P-glycoprotein (P-gp); assay: Ratio of IC50 for human K562/A02 cells overexpress P-gp to IC50 for human K562 cells; type: cell-based; details: K562/A02 cells overexpressing P-gp and parental K562 cells, read-out: Ratio IC50
[5] = system: K562/A02; assay: Growth inhibition of human K562/A02 cells at 3.5 uM after 72 hrs by MTS assay; type: functional, cell-based
In short: (§2)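 ADR at 3.5 µM (K562/A02) or 0.2 µM (K562), alone or combined with compound at 2.5, 5 or 10 µM, for 72 h. Survival measured by MTS and given as percent growth of untreated control. Mean ± S.D. of three independent experiments; statistics versus ADR alone.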

[6] = system: K562; assay: Growth inhibition of human K562 cells at 0.2 uM after 72 hrs by MTS assay; type: functional, cell-based; in short: as §2
[7] = system: K562; assay: Induction of rhodamine-123 accumulation in human K562 cells preincubated for 1 hr prior rhodamine 123 addition measured after 30 mins by flow cytometry relative to control; type: functional, cell-based
In short: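 Cells (1×10⁶) pre-incubated with compound or 0.1% DMSO vehicle at 37 °C for 1 h. Rhodamine 123 then added to 0.5 µM for 30 min. Cell-associated fluorescence read by flow cytometry. Fold change = fluorescence divided by that of DMSO control cells; mean ± S.D. of three independent experiments.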

[8] = system: K562/A02; assay: Inhibition of Pgp-mediated rhodamine 123 efflux in human K562/A02 cells assessed as intracellular rhodamine 123 accumulation at 3.3 uM preincubated for 30 mins measured after 60 mins by fluorescence microscopy relative to control; type: cell-based
In short: (§3)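 Efflux assay: K562/A02 cells incubated 30 min with 0.5 µM rhodamine 123 plus compound (0.33, 3.3 or 10 µM). Cells washed twice with PBS, resuspended in medium and left 60 min at 37 °C to efflux dye. Retained dye viewed by fluorescence microscopy, with flow cytometry in parallel; 0.1% DMSO as vehicle control.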

[9] = system: K562/A02; assay: Inhibition of Pgp-mediated rhodamine 123 efflux in human K562/A02 cells assessed as intracellular rhodamine 123 accumulation preincubated for 30 mins measured after 60 mins by fluorescence microscopy relative to control; type: cell-based; in short: as §3
[10] = Growth inhibition of human K562/A02 cells at 10 uM after 72 hrs by MTS assay; type: cell-based; details: read-out: GI
In short: (§4)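 K562 and K562/A02 cells given compound alone at 10 µM for 72 h. Survival measured by MTS and expressed as percent of untreated control. Three independent experiments.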

[11] = Growth inhibition of human K562 cells at 10 uM after 72 hrs by MTS assay; type: cell-based; details: read-out: GI; in short: as §4
[12] = Cytotoxicity against human K562/A02 cells assessed as survival rate at 10 uM after 72 hrs by MTS assay; type: cell-based; details: read-out: Activity; in short: as §4
[13] = molecular target: T1, ATP-dependent translocase ABCB1 (Homo sapiens, UniProt P08183); assay: Inhibition of P-glycoprotein in human K562/A02 cells assessed as potentiation of adriamycin-induced cytotoxicity by measuring survival rate at 2.5 uM after 72 hrs by MTS assay (reference value: 95%); type: cell-based; details: k562/a02, 72 h; in short: as §2
T1 sequence (P08183 whole entry): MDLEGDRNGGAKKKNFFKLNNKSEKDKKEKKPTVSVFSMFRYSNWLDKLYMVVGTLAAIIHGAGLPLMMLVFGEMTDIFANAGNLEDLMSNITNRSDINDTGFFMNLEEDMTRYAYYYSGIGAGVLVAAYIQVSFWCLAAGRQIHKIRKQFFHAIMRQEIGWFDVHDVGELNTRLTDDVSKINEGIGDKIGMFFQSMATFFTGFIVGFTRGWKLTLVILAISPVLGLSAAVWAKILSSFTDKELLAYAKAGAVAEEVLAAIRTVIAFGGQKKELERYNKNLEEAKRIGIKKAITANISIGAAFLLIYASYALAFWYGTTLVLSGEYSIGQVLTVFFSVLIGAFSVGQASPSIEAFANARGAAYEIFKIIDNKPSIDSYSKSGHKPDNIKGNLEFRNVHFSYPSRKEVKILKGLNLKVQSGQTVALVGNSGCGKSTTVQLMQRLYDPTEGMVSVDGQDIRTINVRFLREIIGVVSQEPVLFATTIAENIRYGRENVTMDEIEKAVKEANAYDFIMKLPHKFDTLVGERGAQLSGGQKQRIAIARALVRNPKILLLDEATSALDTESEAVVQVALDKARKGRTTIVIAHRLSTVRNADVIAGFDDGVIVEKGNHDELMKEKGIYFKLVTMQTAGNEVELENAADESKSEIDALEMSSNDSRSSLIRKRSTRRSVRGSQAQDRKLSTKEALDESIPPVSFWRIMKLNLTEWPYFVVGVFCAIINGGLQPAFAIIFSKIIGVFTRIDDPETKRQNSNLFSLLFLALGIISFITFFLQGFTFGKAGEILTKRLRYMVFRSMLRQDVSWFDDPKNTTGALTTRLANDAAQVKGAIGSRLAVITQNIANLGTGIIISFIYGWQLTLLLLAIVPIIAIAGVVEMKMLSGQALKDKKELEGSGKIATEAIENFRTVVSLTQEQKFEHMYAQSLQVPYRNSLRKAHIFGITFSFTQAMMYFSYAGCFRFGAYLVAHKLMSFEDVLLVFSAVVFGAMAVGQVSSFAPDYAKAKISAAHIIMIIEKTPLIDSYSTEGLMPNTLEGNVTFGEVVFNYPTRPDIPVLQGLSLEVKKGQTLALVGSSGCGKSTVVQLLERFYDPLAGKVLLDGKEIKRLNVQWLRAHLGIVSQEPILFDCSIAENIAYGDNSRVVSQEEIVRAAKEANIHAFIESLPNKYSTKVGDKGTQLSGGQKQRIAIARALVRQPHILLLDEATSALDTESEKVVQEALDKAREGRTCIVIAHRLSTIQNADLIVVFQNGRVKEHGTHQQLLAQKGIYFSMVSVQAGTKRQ

[14] = molecular target: T1, ATP-dependent translocase ABCB1; assay: Inhibition of P-glycoprotein in human K562/A02 cells assessed as potentiation of adriamycin-induced cytotoxicity by measuring survival rate at 5 uM after 72 hrs by MTS assay (reference value: 95%); type: cell-based; details: k562/a02, 72 h; in short: as §2
[15] = molecular target: T1, ATP-dependent translocase ABCB1; assay: Inhibition of P-glycoprotein in human K562/A02 cells assessed as potentiation of adriamycin-induced cytotoxicity by measuring survival rate at 10 uM after 72 hrs by MTS assay (reference value: 95%); type: cell-based; details: k562/a02, 72 h
[16] = system: K562; assay: Potentiation of adriamycin-induced cytotoxicity against human K562 cells at 2.5 to 10 uM after 72 hrs by MTS assay; type: functional, cell-based; in short: as §2
[17] = molecular target: T1, ATP-dependent translocase ABCB1; assay: Inhibition of P-glycoprotein in human K562/A02 cells assessed as potentiation of adriamycin-induced cytotoxicity at 10 uM preincubated for 24 hrs followed by washout before addition of adriamycin measured after 72 hrs by MTS assay (reference value: 33.59 uM); type: cell-based; details: k562/a02, 72 h
In short: (§5)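 K562/A02 cells (1×10⁵/well) cultured overnight, then treated with 10 µM compound for 24 h. Washed three times with PBS and moved to compound-free medium. ADR at various concentrations added 0, 6, 12 or 24 h after removal, then 72 h further incubation. Read by MTS at 490 nm; ADR IC50 derived; mean ± S.E. of triplicates.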

[18] = molecular target: T1, ATP-dependent translocase ABCB1; assay: Inhibition of P-glycoprotein in human K562/A02 cells assessed as potentiation of adriamycin-induced cytotoxicity at 10 uM preincubated for 24 hrs followed by washout addition of adriamycin at 6 hrs post washout measured after 72 hrs by MTS assay (reference value: 35.15 uM); type: cell-based; details: k562/a02, 72 h; in short: as §5
[19] = molecular target: T1, ATP-dependent translocase ABCB1; assay: Inhibition of P-glycoprotein in human K562/A02 cells assessed as potentiation of adriamycin-induced cytotoxicity at 10 uM preincubated for 24 hrs followed by washout addition of adriamycin at 12 hrs post washout measured after 72 hrs by MTS assay (reference value: 54.11 uM); type: cell-based; details: k562/a02, 72 h; in short: as §5
[20] = molecular target: T1, ATP-dependent translocase ABCB1; assay: Inhibition of P-glycoprotein in human K562/A02 cells assessed as potentiation of adriamycin-induced cytotoxicity at 10 uM preincubated for 24 hrs followed by washout addition of adriamycin at 24 hrs post washout measured after 72 hrs by MTS assay (reference value: 51.67 uM); type: cell-based; details: k562/a02, 72 h; in short: as §5
[21] = Down regulation of P-gp mRNA level in human K562/A02 cells at 10 uM after 72 hrs by RT-PCR analysis; type: functional, cell-based
[22] = Down regulation of P-gp level in human K562/A02 cells at 10 uM after 72 hrs by Western blotting analysis; type: functional, cell-based
[23] = Effect on P-gp ATPase activity assessed as relative light units at 40 uM by P-gp-GloTM assay (reference value: 242328 +/- 1398 RLU)
[24] = molecular target: T1, ATP-dependent translocase ABCB1; assay: Inhibition of P-glycoprotein in human K562/A02 cells assessed as potentiation of adriamycin-induced cytotoxicity at 2.5 to 10 uM after 72 hrs by MTS assay; type: cell-based; details: k562/a02, 72 h; in short: as §2

Q: With `COC(=O)c1cc(OC)c2c(c1-c1c(/C=C(\C#N)C(=O)c3ccc(C)cc3)cc(OC)c3c1OCO3)OCO2` as the compound, how does the IC50 [1] read?
A: 61.3 µM

Q: And the IC50 [2]?
A: 48.4 µM

Q: What does the source list for `COC(=O)c1cc(OC)c2c(c1-c1c(/C=C/C(=O)c3ccc(OC)cc3OC)cc(OC)c3c1OCO3)OCO2`?
A: IC50 [1]: > 100 µM; IC50 [2]: > 100 µM

Q: Which results are given for `COC(=O)c1cc(OC)c2c(c1-c1c(/C=C/C(=O)c3ccc([N+](=O)[O-])cc3)cc(OC)c3c1OCO3)OCO2`?
A: IC50 [1]: 73.4 µM; IC50 [2]: > 100 µM

Q: Which RLU [3] does the source give for SODIUM ORTHOVANAD here?
A: 282000

Q: Which IC50 [1] does the source give for `COC(=O)c1cc(OC)c2c(c1-c1c(/C=C/C(=O)c3ccc(O)cc3)cc(OC)c3c1OCO3)OCO2` here?
A: > 100 µM

Q: What about the IC50 [2] of the same compound?
A: > 100 µM

Q: Which results are given for `COc1cccc2c1C(=O)c1c(O)c3c(c(O)c1C2=O)C[C@@](O)(C(=O)CO)C[C@@H]3O[C@H]1C[C@H](N)[C@H](O)[C@H](C)O1` [DOXORUBICIN]?
A: IC50 [1]: 0.43 µM; IC50 [2]: 46.7 µM; selectivity ratio [4]: 108; growth inhibition (GI) [5]: inactive; growth inhibition (GI) [6]: inactive

Q: With `COC(=O)c1cc(OC)c2c(c1-c1c(/C=C/C(=O)c3cc(C)ccc3C)cc(OC)c3c1OCO3)OCO2` as the compound, how does the IC50 [1] read?
A: > 200 µM

Q: And the IC50 [2]?
A: > 200 µM

Q: What about the Activity [7] of the same compound?
A: inactive

Q: What about the inhibition [8] of the same compound?
A: Active

Q: And the inhibition [9]?
A: Dose-dependent effect

Q: And the inhibition at 72 h, 10 µM [10]?
A: < 10%

Q: What about the inhibition at 72 h, 10 µM [11] of the same compound?
A: < 10%

Q: And the viability at 72 h, 10 µM [12]?
A: 95%

Q: What about the Activity [13] of the same compound?
A: 46%

Q: What about the Activity [14] of the same compound?
A: 20%

Q: What about the Activity [15] of the same compound?
A: 5%

Q: What about the Activity [16] of the same compound?
A: inactive

Q: What about the “inhibition (INH)” value [17] of the same compound?
A: Active

Q: And the “inhibition (INH)” value [18]?
A: Active

Q: And the “inhibition (INH)” value [19]?
A: Active

Q: And the “inhibition (INH)” value [20]?
A: Active

Q: What about the Activity [21] of the same compound?
A: inactive

Q: And the Activity [22]?
A: inactive

Q: And the RLU [23]?
A: 271000

Q: What about the “inhibition (INH)” value [24] of the same compound?
A: Active

Q: With `COc1ccc(CCN(C)CCCC(C#N)(c2ccc(OC)c(OC)c2)C(C)C)cc1OC` (stereo not given) as the compound, how does the Activity [7] read?
A: inactive

Q: What about the inhibition at 72 h, 10 µM [10] of the same compound?
A: < 10%

Q: What about the inhibition at 72 h, 10 µM [11] of the same compound?
A: < 10%

Q: What about the Activity [16] of the same compound?
A: inactive

Q: And the “inhibition (INH)” value [17]?
A: Active

Q: Which results are given for `COC(=O)c1cc(OC)c2c(c1-c1c(/C=C/C(=O)c3ccccc3)cc(OC)c3c1OCO3)OCO2`?
A: IC50 [1]: > 100 µM; IC50 [2]: > 100 µM

Q: With `COC(=O)c1cc(OC)c2c(c1-c1c(/C=C/C(=O)c3cc(OC)ccc3OC)cc(OC)c3c1OCO3)OCO2` as the compound, how does the IC50 [1] read?
A: > 200 µM

Q: And the IC50 [2]?
A: > 200 µM

Q: What about the Activity [7] of the same compound?
A: inactive

Q: And the inhibition at 72 h, 10 µM [10]?
A: < 10%

Q: What about the inhibition at 72 h, 10 µM [11] of the same compound?
A: < 10%

Q: And the Activity [21]?
A: inactive

Q: And the Activity [22]?
A: inactive

Q: And the “inhibition (INH)” value [24]?
A: Active

Q: Which results are given for `COC(=O)c1cc(OC)c2c(c1-c1c(/C=C(\C#N)C(=O)c3ccc(OC)cc3)cc(OC)c3c1OCO3)OCO2`?
A: IC50 [1]: > 100 µM; IC50 [2]: 37.2 µM

Q: Which IC50 [1] does the source give for `COC(=O)c1cc(OC)c2c(c1-c1c(C(=O)OC)cc(OC)c3c1OCO3)OCO2` [BIFENDATE] here?
A: > 100 µM

Q: And the IC50 [2]?
A: > 100 µM

Q: What does the source list for `COC(=O)c1cc(OC)c2c(c1-c1c(/C=C(\C#N)C(=O)c3cc(OC)c(OC)c(OC)c3)cc(OC)c3c1OCO3)OCO2`?
A: IC50 [1]: 60.3 µM; IC50 [2]: 38.9 µM

Q: With `COC(=O)c1cc(OC)c2c(c1-c1c(/C=C/C(=O)c3ccccc3OC)cc(OC)c3c1OCO3)OCO2` as the compound, how does the IC50 [1] read?
A: > 200 µM

Q: What about the IC50 [2] of the same compound?
A: > 200 µM

Q: What about the Activity [7] of the same compound?
A: inactive

Q: What about the inhibition at 72 h, 10 µM [10] of the same compound?
A: < 10%

Q: And the inhibition at 72 h, 10 µM [11]?
A: < 10%

Q: What about the Activity [21] of the same compound?
A: inactive

Q: What about the Activity [22] of the same compound?
A: inactive

Q: And the “inhibition (INH)” value [24]?
A: Active

Q: Which results are given for `COC(=O)c1cc(OC)c2c(c1-c1c(/C=C/C(=O)c3cc(OC)c(OC)c(OC)c3)cc(OC)c3c1OCO3)OCO2`?
A: IC50 [1]: 172 µM; IC50 [2]: > 200 µM; Activity [7]: inactive; inhibition at 72 h, 10 µM [10]: < 10%; inhibition at 72 h, 10 µM [11]: < 10%

Q: With `COC(=O)c1cc(OC)c2c(c1-c1c(/C=C/C(=O)c3ccc(OC)cc3)cc(OC)c3c1OCO3)OCO2` as the compound, how does the IC50 [1] read?
A: > 100 µM

Q: And the IC50 [2]?
A: > 100 µM
